Results taken from ChEMBL document CHEMBL2424574, “Structure-activity relationships and pharmacophore model of a noncompetitive pyrazoline containing class of GluN2C/GluN2D selective antagonists” (J Med Chem, 2013).
pIC50: −log10 of the molar value.

Columns and labels:
[1] = biological target: Glutamate receptor ionotropic, NMDA 2D (Rattus norvegicus) (UniProt Q62645); assay: Negative allosteric modulation of recombinant rat GluN2D receptor expressed in Xenopus laevis oocytes at 100 uM by two-electrode voltage clamp method; type: cell-based; conditions: Oocyte
Procedure, shortened: (§1)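 Two-electrode voltage clamp of Xenopus oocytes expressing rat GluN1 with GluN2A, 2B, 2C or 2D. Holding potential −40 mV in recording solution (mM: 90 NaCl, 1 KCl, 0.5 BaCl2, 0.005 EDTA, 10 HEPES, pH 7.4, 23 °C). Compounds diluted from 20 mM DMSO stocks to 0.05–0.1% final DMSO. IC50 from a Hill fit to the averaged composite concentration–response curve, 5–24 oocytes from 2–4 frogs.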

[2] = biological target: Glutamate receptor ionotropic, NMDA 2C (Rattus norvegicus) (UniProt Q00961); assay: Negative allosteric modulation of recombinant rat GluN2C receptor expressed in Xenopus laevis oocytes at 100 uM by two-electrode voltage clamp method; type: cell-based; conditions: Oocyte; procedure, shortened: as §1
Chain of Glutamate receptor ionotropic, NMDA 2C (Rattus norvegicus) (Q00961 20-1237 limits assumed): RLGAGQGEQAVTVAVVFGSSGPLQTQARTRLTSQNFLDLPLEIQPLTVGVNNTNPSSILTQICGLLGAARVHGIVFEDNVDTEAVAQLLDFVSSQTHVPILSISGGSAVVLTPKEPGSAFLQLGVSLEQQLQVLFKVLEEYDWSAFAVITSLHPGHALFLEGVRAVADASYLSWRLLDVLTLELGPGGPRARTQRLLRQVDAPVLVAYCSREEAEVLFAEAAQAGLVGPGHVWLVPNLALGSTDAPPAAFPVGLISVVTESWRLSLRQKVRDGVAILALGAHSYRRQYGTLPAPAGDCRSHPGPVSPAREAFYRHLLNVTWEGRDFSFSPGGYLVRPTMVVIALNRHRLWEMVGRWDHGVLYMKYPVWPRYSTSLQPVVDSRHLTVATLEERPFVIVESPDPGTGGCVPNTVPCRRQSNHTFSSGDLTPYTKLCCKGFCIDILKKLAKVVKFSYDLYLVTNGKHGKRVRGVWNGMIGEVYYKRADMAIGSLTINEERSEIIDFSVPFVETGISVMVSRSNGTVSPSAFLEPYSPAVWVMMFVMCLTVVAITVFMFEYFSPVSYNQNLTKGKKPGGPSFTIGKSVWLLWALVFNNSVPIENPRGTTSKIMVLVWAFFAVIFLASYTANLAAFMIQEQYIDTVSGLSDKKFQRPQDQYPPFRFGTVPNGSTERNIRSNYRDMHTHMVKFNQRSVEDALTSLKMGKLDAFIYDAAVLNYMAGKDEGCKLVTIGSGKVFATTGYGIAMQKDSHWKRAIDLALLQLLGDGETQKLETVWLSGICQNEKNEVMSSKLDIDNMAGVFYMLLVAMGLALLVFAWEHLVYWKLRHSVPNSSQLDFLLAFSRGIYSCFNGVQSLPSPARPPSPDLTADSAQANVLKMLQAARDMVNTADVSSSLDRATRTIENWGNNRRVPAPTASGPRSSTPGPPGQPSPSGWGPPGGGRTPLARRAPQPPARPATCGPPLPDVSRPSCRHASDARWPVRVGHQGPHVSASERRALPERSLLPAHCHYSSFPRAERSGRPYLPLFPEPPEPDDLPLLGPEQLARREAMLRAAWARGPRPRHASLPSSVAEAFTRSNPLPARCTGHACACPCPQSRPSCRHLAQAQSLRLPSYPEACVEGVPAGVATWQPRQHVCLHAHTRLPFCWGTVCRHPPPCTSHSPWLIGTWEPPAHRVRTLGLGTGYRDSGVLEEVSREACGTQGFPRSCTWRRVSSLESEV

[3] = biological target: Glutamate receptor ionotropic, NMDA 2B (Rattus norvegicus) (UniProt Q00960); assay: Negative allosteric modulation of recombinant rat GluN2B receptor expressed in Xenopus laevis oocytes at 100 uM by two-electrode voltage clamp method; type: cell-based; conditions: Oocyte; procedure, shortened: as §1
Chain of Glutamate receptor ionotropic, NMDA 2B (Rattus norvegicus) (Q00960 27-1482 limits assumed): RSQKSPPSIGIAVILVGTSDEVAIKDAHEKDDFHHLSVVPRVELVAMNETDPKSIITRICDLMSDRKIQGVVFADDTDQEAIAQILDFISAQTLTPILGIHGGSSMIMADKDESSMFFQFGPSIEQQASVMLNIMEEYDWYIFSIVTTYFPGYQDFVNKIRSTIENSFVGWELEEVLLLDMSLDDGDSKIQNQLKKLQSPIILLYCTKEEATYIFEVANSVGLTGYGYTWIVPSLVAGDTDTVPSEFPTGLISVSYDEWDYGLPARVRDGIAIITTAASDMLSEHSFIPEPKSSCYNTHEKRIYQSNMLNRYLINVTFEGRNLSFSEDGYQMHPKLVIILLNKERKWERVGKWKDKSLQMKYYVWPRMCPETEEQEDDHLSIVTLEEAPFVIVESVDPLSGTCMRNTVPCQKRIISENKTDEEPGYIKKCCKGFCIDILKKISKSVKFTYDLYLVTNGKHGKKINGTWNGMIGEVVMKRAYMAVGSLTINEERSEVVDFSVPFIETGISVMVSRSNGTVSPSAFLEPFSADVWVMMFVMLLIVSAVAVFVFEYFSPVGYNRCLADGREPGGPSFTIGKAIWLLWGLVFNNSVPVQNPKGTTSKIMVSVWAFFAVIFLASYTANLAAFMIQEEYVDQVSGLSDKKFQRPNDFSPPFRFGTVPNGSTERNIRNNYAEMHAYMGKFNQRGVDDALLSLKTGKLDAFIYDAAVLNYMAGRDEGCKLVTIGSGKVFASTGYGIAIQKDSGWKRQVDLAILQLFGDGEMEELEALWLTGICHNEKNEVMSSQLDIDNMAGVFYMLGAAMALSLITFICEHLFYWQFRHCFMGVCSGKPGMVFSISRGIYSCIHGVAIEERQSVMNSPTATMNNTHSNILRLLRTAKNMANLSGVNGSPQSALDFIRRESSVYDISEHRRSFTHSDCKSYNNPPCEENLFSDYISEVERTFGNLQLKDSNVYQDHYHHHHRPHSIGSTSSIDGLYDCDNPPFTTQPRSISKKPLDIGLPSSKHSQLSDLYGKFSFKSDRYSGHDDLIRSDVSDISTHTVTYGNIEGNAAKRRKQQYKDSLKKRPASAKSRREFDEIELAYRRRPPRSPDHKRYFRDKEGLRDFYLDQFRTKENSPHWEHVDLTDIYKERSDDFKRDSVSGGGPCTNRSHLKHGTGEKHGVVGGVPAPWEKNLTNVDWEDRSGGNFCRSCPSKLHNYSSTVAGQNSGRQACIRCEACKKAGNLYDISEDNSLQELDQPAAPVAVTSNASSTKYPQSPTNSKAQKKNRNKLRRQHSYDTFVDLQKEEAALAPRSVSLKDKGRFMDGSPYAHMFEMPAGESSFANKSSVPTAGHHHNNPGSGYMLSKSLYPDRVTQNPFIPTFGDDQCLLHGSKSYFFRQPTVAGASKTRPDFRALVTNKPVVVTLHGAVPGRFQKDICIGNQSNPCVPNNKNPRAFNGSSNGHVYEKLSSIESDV

[4] = biological target: Glutamate receptor ionotropic, NMDA 2A (Rattus norvegicus) (UniProt Q00959); assay: Negative allosteric modulation of recombinant rat GluN2A receptor expressed in Xenopus laevis oocytes at 100 uM by two-electrode voltage clamp method; type: cell-based; conditions: Oocyte; procedure, shortened: as §1
Chain of Glutamate receptor ionotropic, NMDA 2A (Rattus norvegicus) (Q00959 23-1464 limits assumed): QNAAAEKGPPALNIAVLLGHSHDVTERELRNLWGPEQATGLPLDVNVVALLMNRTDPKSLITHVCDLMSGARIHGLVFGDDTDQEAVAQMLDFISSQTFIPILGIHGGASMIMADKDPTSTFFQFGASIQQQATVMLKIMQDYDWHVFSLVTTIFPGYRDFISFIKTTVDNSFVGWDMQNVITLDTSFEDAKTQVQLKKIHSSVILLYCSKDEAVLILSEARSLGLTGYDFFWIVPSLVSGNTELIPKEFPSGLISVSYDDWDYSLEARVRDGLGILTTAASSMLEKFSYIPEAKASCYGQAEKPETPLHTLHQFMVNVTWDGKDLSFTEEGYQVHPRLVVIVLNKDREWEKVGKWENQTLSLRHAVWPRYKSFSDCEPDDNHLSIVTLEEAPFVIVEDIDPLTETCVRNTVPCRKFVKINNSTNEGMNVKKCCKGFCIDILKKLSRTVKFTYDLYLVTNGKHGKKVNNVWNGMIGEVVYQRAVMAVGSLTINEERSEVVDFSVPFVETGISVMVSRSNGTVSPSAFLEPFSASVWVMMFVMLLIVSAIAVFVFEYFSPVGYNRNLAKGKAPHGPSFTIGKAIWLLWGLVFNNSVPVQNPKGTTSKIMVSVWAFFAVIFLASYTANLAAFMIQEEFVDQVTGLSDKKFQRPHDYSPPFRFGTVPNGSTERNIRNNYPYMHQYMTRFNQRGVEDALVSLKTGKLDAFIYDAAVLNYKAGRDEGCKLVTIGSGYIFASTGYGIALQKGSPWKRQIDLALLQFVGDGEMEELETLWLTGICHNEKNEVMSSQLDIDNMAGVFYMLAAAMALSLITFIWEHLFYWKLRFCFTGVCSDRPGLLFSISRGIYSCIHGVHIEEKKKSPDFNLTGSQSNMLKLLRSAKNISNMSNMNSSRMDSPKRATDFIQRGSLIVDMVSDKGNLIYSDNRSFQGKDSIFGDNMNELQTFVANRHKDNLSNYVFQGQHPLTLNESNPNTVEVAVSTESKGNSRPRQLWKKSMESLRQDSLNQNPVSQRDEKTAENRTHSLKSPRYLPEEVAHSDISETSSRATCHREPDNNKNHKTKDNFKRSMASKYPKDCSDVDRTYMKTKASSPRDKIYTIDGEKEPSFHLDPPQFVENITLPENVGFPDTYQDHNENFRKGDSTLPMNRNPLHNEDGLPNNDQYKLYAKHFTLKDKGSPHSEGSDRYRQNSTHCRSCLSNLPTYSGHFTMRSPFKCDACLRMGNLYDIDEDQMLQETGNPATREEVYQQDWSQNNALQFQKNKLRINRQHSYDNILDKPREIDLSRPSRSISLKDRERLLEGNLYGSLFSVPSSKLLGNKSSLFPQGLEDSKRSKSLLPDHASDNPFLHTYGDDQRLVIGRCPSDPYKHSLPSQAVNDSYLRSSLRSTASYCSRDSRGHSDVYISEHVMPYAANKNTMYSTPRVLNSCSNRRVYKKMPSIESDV

MDCK [5] = assay: Apparent permeability across basolateral to apical side in dog MDCK cells expressing MDR1 at 5 uM after 120 mins by LC-MS/MS analysis; type: ADME, cell-based, Canis lupus familiaris; conditions: 2 h
Procedure, shortened: (§2)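 MDR1-MDCK monolayers grown to confluence on collagen-coated polycarbonate membranes. Assay buffer was HBSS with 10 mM HEPES and 15 mM glucose, pH 7.4, and the receiver side also held 1% BSA. Monolayers were dosed apically (A-to-B) or basolaterally (B-to-A) at 5 μM, 37 °C, 5% CO2. Donor and receiver were sampled at 120 min, in duplicate, by LC-MS/MS (ESI). Papp and percent recovery were calculated from receiver/donor concentrations.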

Liver microsomes [6] = assay: Intrinsic clearance in human liver microsomes measured per mg of protein at 1 uM by LC-MS/MS analysis; type: ADME, Microsome
Procedure, shortened: (§3)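 Human liver microsomes 0.5 mg/mL in 100 mM potassium phosphate pH 7.4 with 5 mM MgCl2 and 1 μM test compound. Preincubated 3 min at 37 °C, then started with 1 mM NADPH, with a testosterone control in parallel. Sampled at 0, 10, 20, 30 and 60 min and quenched in cold acetonitrile/water with formic acid and internal standard. Percent remaining by LC-MS/MS (MRM) versus time 0. t1/2 = 0.693/k from the ln-remaining slope; CLint = k/protein concentration.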

MDCK [7] = assay: Apparent permeability across apical to basolateral side in dog MDCK cells expressing MDR1 at 5 uM after 120 mins by LC-MS/MS analysis; type: ADME, cell-based, Canis lupus familiaris; conditions: 2 h; procedure, shortened: as §2
Liver microsomes [8] = assay: Half life in human liver microsomes at 1 uM; type: ADME, Microsome; procedure, shortened: as §3
Liver microsomes [9] = assay: Metabolic stability in human liver microsomes assessed as compound remaining at 1 uM after 10 mins by LC-MS/MS analysis; type: ADME, Microsome; procedure, shortened: as §3
Liver microsomes [10] = assay: Metabolic stability in human liver microsomes assessed as compound remaining at 1 uM after 30 mins by LC-MS/MS analysis; type: ADME, Microsome; conditions: 0.5 h; procedure, shortened: as §3
MDCK [11] = assay: Permeability across apical to basolateral side in dog MDCK cells expressing MDR1 assessed as compound recovery at 5 uM after 120 mins by LC-MS/MS analysis; type: ADME, cell-based, Canis lupus familiaris; conditions: 2 h; procedure, shortened: as §2
Liver microsomes [12] = assay: Metabolic stability in human liver microsomes assessed as compound remaining at 1 uM after 60 mins by LC-MS/MS analysis; type: ADME, Microsome; conditions: 1 h; procedure, shortened: as §3
MDCK [13] = assay: Permeability across basolateral to apical side in dog MDCK cells expressing MDR1 assessed as compound recovery at 5 uM after 120 mins by LC-MS/MS analysis; type: ADME, cell-based, Canis lupus familiaris; conditions: 2 h; procedure, shortened: as §2
Liver microsomes [14] = assay: Metabolic stability in human liver microsomes assessed as compound remaining at 1 uM after 20 mins by LC-MS/MS analysis; type: ADME, Microsome; procedure, shortened: as §3
[15] = biological target: Glutamate receptor ionotropic, NMDA 2D (Homo sapiens, UniProt O15399+Q05586); assay: Inhibition of NMDA GluN2D receptor (unknown origin)
Homo sapiens = species on record: Homo sapiens; assay: Selectivity ratio of IC50 for NMDA GluN2B receptor (unknown origin) to IC50 for NMDA GluN2D receptor (unknown origin)

Row | SMILES | inhibition [1] | inhibition [2] | inhibition [3] | inhibition [4] | Papp (MDCK [5]) | CLint (Liver microsomes [6]) | Papp (MDCK [7]) | t1/2 (Liver microsomes [8]) | Stability (Liver microsomes [9]) | Stability (Liver microsomes [10]) | Drug recovery (MDCK [11]) | Stability (Liver microsomes [12]) | Drug recovery (MDCK [13]) | Stability (Liver microsomes [14]) | pIC50 [15] | Ratio IC50 (Homo sapiens)
1 | O=C(CCCF)N1N=C(c2c(-c3ccc(Cl)cc3)c3ccccc3[nH]c2=O)CC1c1ccc(Cl)cc1 (stereo not drawn) | < 30% | < 30% | < 30% | < 30% | 9.52 ×10⁻⁶ cm/s | 0.04 mL/min/mg | 3.88 ×10⁻⁶ cm/s | 35 min | 67% | 49% | 43% | 39% | 67% | 49% |  | 
2 | COC(=O)CCCN1N=C(c2c(-c3ccc(Cl)cc3)c3ccccc3[nH]c2=O)CC1c1ccc(Cl)cc1 (stereo not drawn) | < 30% | < 30% | < 30% | < 30% |  |  |  |  |  |  |  |  |  |  |  | 
3 | O=C(O)CCC(=O)N1N=C(c2c(-c3ccccc3)c3cc(Cl)ccc3[nH]c2=O)CC1c1ccc(C(=O)O)cc1 (stereo not drawn) | < 30% | < 30% | < 30% | < 30% |  |  |  |  |  |  |  |  |  |  |  | 

More lines, now with the values ahead:

Row | inhibition [1] | inhibition [2] | inhibition [3] | inhibition [4] | Papp (MDCK [5]) | CLint (Liver microsomes [6]) | Papp (MDCK [7]) | t1/2 (Liver microsomes [8]) | Stability (Liver microsomes [9]) | Stability (Liver microsomes [10]) | Drug recovery (MDCK [11]) | Stability (Liver microsomes [12]) | Drug recovery (MDCK [13]) | Stability (Liver microsomes [14]) | pIC50 [15] | Ratio IC50 (Homo sapiens) | SMILES
4 | < 30% | < 30% | < 30% | < 30% |  |  |  |  |  |  |  |  |  |  |  |  | COC(=O)CCC(=O)N1N=C(c2c(-c3ccccc3)c3cc(Cl)ccc3[nH]c2=O)CC1c1ccc(Br)cc1 (stereo not drawn)
5 |  |  |  |  |  |  |  |  |  |  |  |  |  |  | 5.57 | 41 | Cc1ccc2[nH]c(=O)c(C3=NN(C(=O)CCC(=O)O)C(c4ccc(Br)cc4)C3)c(-c3ccccc3)c2c1 (stereo not drawn)
